In ChEMBL document CHEMBL2434863, “Synthesis and in vitro/in vivo antibacterial activity of oxazolidinones having thiocarbamate at C-5 on the A-ring and an amide- or urea-substituted [1,2,5]triazepane or [1,2,5]oxadiazepane as the C-ring” (Eur J Med Chem, 2013):

How the values were obtained:
Assay type in all cases: functional
[1] = system: Moraxella catarrhalis; experiment: Antibacterial activity against Moraxella catarrhalis SR26840 clinical isolate assessed as growth inhibition by broth microdilution method
[2] = system: Enterococcus faecalis; experiment: Antibacterial activity against Enterococcus faecalis SR1004 clinical isolate assessed as growth inhibition by broth microdilution method
[3] = system: Haemophilus influenzae; experiment: Antibacterial activity against Haemophilus influenzae SR27914 clinical isolate assessed as growth inhibition by broth microdilution method
[4] = system: Staphylococcus aureus; experiment: Antibacterial activity against Staphylococcus aureus Smith assessed as growth inhibition by broth microdilution method
[5] = system: Enterococcus faecium; experiment: Antibacterial activity against Enterococcus faecium SR7940 clinical isolate assessed as growth inhibition by broth microdilution method
[6] = system: Staphylococcus aureus; experiment: Antibacterial activity against Staphylococcus aureus SR20549 clinical isolate assessed as growth inhibition by broth microdilution method
[7] = system: Streptococcus pneumoniae; experiment: Antibacterial activity against Streptococcus pneumoniae SR26207 clinical isolate assessed as growth inhibition by broth microdilution method
[8] = system: Staphylococcus aureus; experiment: Antibacterial activity against linezolid-resistant Staphylococcus aureus NRS271 assessed as growth inhibition by broth microdilution method
[9] = system: Staphylococcus aureus; experiment: Antibacterial activity against methicillin-resistant Staphylococcus aureus SR3637 assessed as growth inhibition by broth microdilution method
[10] = system: Staphylococcus aureus; experiment: Antibacterial activity against methicillin-resistant Staphylococcus aureus SR3637 infected in JCL/ICR mouse systemic infection model assessed as mortality administered as iv measured over 7 days; conditions: 168 h
Method in brief: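 Lethal systemic infection model in mice; test agents were given intravenously.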

| SMILES | MIC [1] [µg/mL] | MIC [2] [µg/mL] | MIC [3] [µg/mL] | MIC [4] [µg/mL] | MIC [5] [µg/mL] | MIC [6] [µg/mL] | MIC [7] [µg/mL] | MIC [8] [µg/mL] | MIC [9] [µg/mL] | ED50 [10] [mg/kg] |
| --- | --- | --- | --- | --- | --- | --- | --- | --- | --- | --- |
| CONC(=O)N1CCN(c2ccc(N3C[C@H](CNC(=S)OC)OC3=O)cc2F)CCN1 | 4 | 0.5 | 16 | 1 | 0.5 | 1 | 0.25 | 16 | – | – |
| CONC(=O)N1CCN(c2c(F)cc(N3C[C@H](CNC(=S)OC)OC3=O)cc2F)CCN1 | 2 | 0.5 | 16 | 0.5 | 0.25 | 0.5 | 0.25 | 4 | 0.5 | 3.05 |
| CONC(=O)N1CCN(c2c(F)cc(N3C[C@H](CNC(=S)OC)OC3=O)cc2F)CCO1 | 2 | 1 | 16 | 1 | 0.5 | 0.5 | 0.125 | 8 | – | – |
| CC(=O)NC[C@H]1CN(c2ccc(-c3ccc(N4CCON(C(=O)CO)CC4)nc3)c(F)c2)C(=O)O1 | 16 | 1 | 16 | 2 | 1 | 1 | 0.125 | 8 | – | – |
| O=C(CO)N1CCN(c2ccc(-c3ccc(N4C[C@H](Cn5ccnn5)OC4=O)cc3F)cn2)CCO1 | 8 | 2 | 32 | 2 | 1 | 1 | 0.25 | 8 | – | – |
| NC(=O)N1CCN(c2c(F)cc(N3C[C@H](Cn4ccnn4)OC3=O)cc2F)CCO1 | 8 | 4 | 16 | 2 | 4 | 1 | 1 | 32 | – | – |
| NC(=O)N1CCN(c2c(F)cc(N3C[C@H](CNc4ccon4)OC3=O)cc2F)CCN1 | 8 | 1 | 16 | 1 | 1 | 0.5 | 0.125 | 16 | – | – |
| CNC(=O)N1CCN(c2c(F)cc(N3C[C@H](CNC(=S)OC)OC3=O)cc2F)CCN1 | 1 | 0.25 | 8 | 0.25 | 0.25 | 0.25 | ≤ 0.063 | 2 | 0.25 | 3.17 |
| CNC(=O)N1CCN(c2c(F)cc(N3C[C@H](CNC(=S)OC)OC3=O)cc2F)CCO1 | 2 | 1 | 32 | 0.5 | 0.5 | 0.5 | 0.125 | 4 | – | – |
| CNC(=O)N1CCN(c2c(F)cc(N3C[C@H](Cn4ccnn4)OC3=O)cc2F)CCO1 | 16 | 4 | 32 | 8 | 2 | 2 | 1 | 32 | – | – |
| COC(=S)NC[C@H]1CN(c2ccc(N3CCNN(C(=O)NO)CC3)c(F)c2)C(=O)O1 | 4 | 1 | 4 | 1 | 1 | 0.5 | ≤ 0.063 | 16 | – | – |
| O=C(NO)N1CCN(c2c(F)cc(N3C[C@H](Cn4ccnn4)OC3=O)cc2F)CCN1 | 8 | 8 | 16 | 4 | 8 | 2 | 0.5 | 64 | – | – |
| O=C(NO)N1CCN(c2c(F)cc(N3C[C@H](Cn4ccnn4)OC3=O)cc2F)CCO1 | 8 | 4 | 16 | 2 | 4 | 2 | 0.5 | 64 | – | – |
| CC(=O)NC[C@H]1CN(c2cc(F)c(N3CCn4c(=O)c5cc(N)cnc5n4CC3)c(F)c2)C(=O)O1 | 8 | 2 | 32 | 0.5 | 2 | 1 | 0.25 | 8 | – | – |
| Nc1cnc2c(c1)c(=O)n1n2CCN(c2c(F)cc(N3C[C@H](Cn4ccnn4)OC3=O)cc2F)CC1 | 16 | 2 | 32 | 1 | 2 | 1 | 0.25 | 16 | – | – |
| NC(=O)N1CCN(c2c(F)cc(N3C[C@H](Cn4ccnn4)OC3=O)cc2F)CCN1 | 4 | 2 | 16 | 1 | 4 | 1 | 0.5 | 32 | – | – |

| SMILES | MIC [1] [µg/mL] | MIC [2] [µg/mL] | MIC [3] [µg/mL] | MIC [4] [µg/mL] | MIC [5] [µg/mL] | MIC [6] [µg/mL] | MIC [7] [µg/mL] | MIC [8] [µg/mL] | MIC [9] [µg/mL] | ED50 [10] [mg/kg] |
| --- | --- | --- | --- | --- | --- | --- | --- | --- | --- | --- |
| CC(=O)N1CCN(c2c(F)cc(N3C[C@H](Cn4ccnn4)OC3=O)cc2F)CCN1 | 16 | 2 | 32 | 2 | 2 | 1 | 1 | 16 | – | – |
| O=C(C(F)F)N1CCN(c2c(F)cc(N3C[C@H](Cn4ccnn4)OC3=O)cc2F)CCN1 | 8 | 1 | 16 | 1 | 1 | 0.5 | 0.125 | 16 | – | – |
| O=C(C(F)F)N1CCN(c2c(F)cc(N3C[C@H](CNc4ccon4)OC3=O)cc2F)CCN1 | 4 | 0.5 | 16 | 1 | 0.5 | 0.5 | 0.125 | 8 | – | – |
| CC(=O)NC[C@H]1CN(c2ccc(N3CCn4c(=O)c5cccnc5n4CC3)c(F)c2)C(=O)O1 | 16 | 2 | 32 | 1 | 2 | 2 | 0.5 | 16 | – | – |
| CC(=O)NC[C@H]1CN(c2cc(F)c(N3CCn4c(=O)c5cccnc5n4CC3)c(F)c2)C(=O)O1 | 4 | 1 | 16 | 0.5 | 1 | 1 | 0.25 | 8 | – | – |
| COC(=S)NC[C@H]1CN(c2ccc(N3CCn4c(=O)c5cccnc5n4CC3)c(F)c2)C(=O)O1 | 2 | 0.5 | 16 | 0.25 | 0.25 | 0.25 | 0.125 | 2 | 0.25 | 3.17 |
| COC(=S)NC[C@H]1CN(c2cc(F)c(N3CCn4c(=O)c5cccnc5n4CC3)c(F)c2)C(=O)O1 | 1 | 0.5 | > 64 | 0.25 | 0.25 | 0.25 | 0.125 | 2 | 0.25 | 9.83 |
| O=C1O[C@@H](Cn2ccnn2)CN1c1ccc(N2CCn3c(=O)c4cccnc4n3CC2)c(F)c1 | 32 | 4 | 32 | 4 | 4 | 2 | 1 | 64 | – | – |
| O=C1O[C@@H](Cn2ccnn2)CN1c1cc(F)c(N2CCn3c(=O)c4cccnc4n3CC2)c(F)c1 | 8 | 1 | 32 | 2 | 1 | 0.5 | 0.5 | 8 | – | – |
| CC(=O)NC[C@H]1CN(c2cc(F)c(N3CCn4c(=O)c5cc(Cl)cnc5n4CC3)c(F)c2)C(=O)O1 | 4 | 2 | 64 | 1 | 1 | 1 | 0.25 | 8 | – | – |
| CC(=O)NC[C@H]1CN(c2cc(F)c(N3CCn4c(=O)c5cc(Br)cnc5n4CC3)c(F)c2)C(=O)O1 | 4 | 2 | 64 | 1 | 1 | 1 | 0.25 | 8 | – | – |
| CC(=O)NC[C@H]1CN(c2cc(F)c(N3CCON(C(C)=O)CC3)c(F)c2)C(=O)O1 | 4 | 2 | 32 | 4 | 4 | 2 | 1 | 32 | – | – |
| COC(=S)NC[C@H]1CN(c2ccc(N3CCNN(C(C)=O)CC3)c(F)c2)C(=O)O1 | 4 | 0.5 | 16 | 1 | 0.5 | 0.5 | 0.063 | 8 | 0.5 | 2.85 |
| CC(=O)N1CCN(c2c(F)cc(N3C[C@H](CNC(C)=S)OC3=O)cc2F)CCO1 | 2 | 0.5 | 8 | 1 | 0.5 | 0.25 | 0.125 | 4 | – | – |
| COC(=S)NC[C@H]1CN(c2cc(F)c(N3CCNN(C(C)=O)CC3)c(F)c2)C(=O)O1 | 2 | 1 | 32 | 1 | 0.5 | 0.5 | 0.125 | 4 | – | – |
